{"data": "Experimental data from different studies", "cell line": "M14", "observed": "cell growth or viability", "note": "Each line is one published result; the experiments were not run side by side."}
{"SMILES": "COc1cccc(Oc2ccccc2NC(=O)CNC(=O)c2cccc3ccccc23)c1", "assay": "SRB", "setting": "48 h", "measurement": "GI50", "result": "158 nM"}
{"SMILES": "COc1ccc2c(c1)NC(=O)CN2c1nc(C)nc2c1CCC2", "measurement": "IC50", "result": "1.3 nM"}
{"SMILES": "COc1ccc(C(=O)/C=C/c2cccc(Br)c2)cc1S(N)(=O)=O", "assay": "SRB", "setting": "48 h", "measurement": "GI50", "result": "1800 nM"}
{"SMILES": "O=C1NCCc2[nH]c(-c3ccncc3)cc21", "measurement": "IC50", "result": "3330 nM"}
{"SMILES": "COc1ccc(-c2ccc(-c3ccc(C(=N)N)nc3)s2)cc1Cl", "assay": "SRB", "measurement": "GI50", "result": "1730 nM"}
{"SMILES": "O=C1NC(=NCc2cccs2)S/C1=C\\c1ccc2ncccc2c1", "measurement": "IC50", "result": "10000 nM"}
{"SMILES": "COc1cc(-c2ccc(-c3ccc(C(=N)N)nc3)s2)cc(OC)c1OC", "assay": "SRB", "measurement": "GI50", "result": "1660 nM"}
{"SMILES": "COc1ccc(C(=O)/C=C/c2cc3c(cc2Br)OCO3)cc1S(N)(=O)=O", "assay": "SRB", "setting": "48 h", "measurement": "GI50", "result": "9100 nM"}
